The record followed here is ChEMBL document CHEMBL4814076, “Discovery of a Potent and Selective Covalent Inhibitor of Bruton's Tyrosine Kinase with Oral Anti-Inflammatory Activity” (ACS Med Chem Lett, 2021).

The nature of data set [1]: Inhibition of BTK in Wistar rat whole blood assessed as reduction in anti-IgD-induced B220/CD86+ expression incubated for 1 hr followed anti-IgD stimulation and measured after overnight by flow cytometry analysis. The format is tissue-based. Conditions: Rattus norvegicus, Blood, 1 h. In outline: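 B-cell activation induced by anti-IgD in rat whole blood, read as B220+CD86+ cells.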

The target of data set [2] is Receptor tyrosine-protein kinase erbB-4 (Homo sapiens, UniProt Q15303). The data set is described as follows: Inhibition of recombinant human ERBB4 (706 to 991 residues) using poly(Glu, Tyr) 4:1 as substrate incubated for 40 mins in presence of [gamma33P]ATP by scintillation counting method.
Receptor tyrosine-protein kinase erbB-4, sequence (Q15303 whole entry, the tested form may be a part): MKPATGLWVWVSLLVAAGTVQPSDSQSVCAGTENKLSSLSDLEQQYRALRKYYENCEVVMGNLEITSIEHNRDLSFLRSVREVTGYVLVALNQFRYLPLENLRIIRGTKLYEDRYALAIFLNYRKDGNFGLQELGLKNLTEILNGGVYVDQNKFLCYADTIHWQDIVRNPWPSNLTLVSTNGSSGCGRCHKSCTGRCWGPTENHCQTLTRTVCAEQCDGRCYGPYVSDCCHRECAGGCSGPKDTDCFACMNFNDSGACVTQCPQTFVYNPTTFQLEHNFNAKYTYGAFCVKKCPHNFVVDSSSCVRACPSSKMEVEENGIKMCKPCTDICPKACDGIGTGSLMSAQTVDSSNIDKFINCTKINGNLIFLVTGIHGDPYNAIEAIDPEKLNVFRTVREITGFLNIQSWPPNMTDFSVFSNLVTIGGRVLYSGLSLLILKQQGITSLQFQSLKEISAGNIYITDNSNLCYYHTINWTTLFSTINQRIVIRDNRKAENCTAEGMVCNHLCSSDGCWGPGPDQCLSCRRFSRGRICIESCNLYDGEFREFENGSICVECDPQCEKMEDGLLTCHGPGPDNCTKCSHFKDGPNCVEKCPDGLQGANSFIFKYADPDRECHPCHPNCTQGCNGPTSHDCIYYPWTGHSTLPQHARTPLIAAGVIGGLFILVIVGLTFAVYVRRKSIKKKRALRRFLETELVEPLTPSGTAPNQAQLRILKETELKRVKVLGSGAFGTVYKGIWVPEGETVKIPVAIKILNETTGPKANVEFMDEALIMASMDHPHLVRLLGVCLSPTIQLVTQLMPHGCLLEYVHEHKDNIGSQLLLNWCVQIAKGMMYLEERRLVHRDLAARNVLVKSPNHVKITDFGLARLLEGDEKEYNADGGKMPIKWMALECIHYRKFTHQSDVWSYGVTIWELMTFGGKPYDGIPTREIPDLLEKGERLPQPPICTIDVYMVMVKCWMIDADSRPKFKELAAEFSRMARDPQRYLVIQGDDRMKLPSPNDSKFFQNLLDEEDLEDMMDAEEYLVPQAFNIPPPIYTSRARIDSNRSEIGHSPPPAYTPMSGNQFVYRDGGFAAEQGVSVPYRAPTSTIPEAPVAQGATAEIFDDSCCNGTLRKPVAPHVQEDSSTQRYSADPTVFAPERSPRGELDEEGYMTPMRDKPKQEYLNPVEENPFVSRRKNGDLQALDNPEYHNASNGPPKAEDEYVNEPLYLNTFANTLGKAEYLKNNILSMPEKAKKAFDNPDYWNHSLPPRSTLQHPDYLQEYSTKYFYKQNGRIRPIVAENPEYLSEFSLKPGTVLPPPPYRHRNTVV
The target of data set [3] is T1, Tyrosine-protein kinase Tec (Homo sapiens, UniProt P42680).
T1 sequence (P42680 whole entry): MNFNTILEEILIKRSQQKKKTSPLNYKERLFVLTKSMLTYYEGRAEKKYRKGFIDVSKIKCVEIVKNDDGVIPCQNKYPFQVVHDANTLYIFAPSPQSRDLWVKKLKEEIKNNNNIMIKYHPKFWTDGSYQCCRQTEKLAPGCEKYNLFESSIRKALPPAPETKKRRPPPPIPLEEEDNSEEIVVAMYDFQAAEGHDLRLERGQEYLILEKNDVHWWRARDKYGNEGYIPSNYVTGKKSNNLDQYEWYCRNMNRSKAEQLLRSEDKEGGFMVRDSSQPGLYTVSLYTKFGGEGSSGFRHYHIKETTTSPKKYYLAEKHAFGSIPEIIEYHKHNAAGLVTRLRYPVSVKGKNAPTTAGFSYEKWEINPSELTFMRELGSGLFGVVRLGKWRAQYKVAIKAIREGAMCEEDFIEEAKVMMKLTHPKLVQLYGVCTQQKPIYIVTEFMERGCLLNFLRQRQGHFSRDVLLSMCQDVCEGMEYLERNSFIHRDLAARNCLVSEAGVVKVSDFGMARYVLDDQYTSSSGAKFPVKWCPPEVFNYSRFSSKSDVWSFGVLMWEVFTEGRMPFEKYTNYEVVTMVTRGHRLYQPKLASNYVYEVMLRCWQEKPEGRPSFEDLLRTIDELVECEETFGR
As to the kind of experiment: Inhibition of recombinant human TEC (174 to end residues) using EFPIYDFLPAKKK as substrate incubated for 40 mins in presence of [gamma33P]ATP by scintillation counting method.

Data set [4] concerns the target Tyrosine-protein kinase Lck (Homo sapiens, UniProt P06239). The data set is described as follows: Inhibition of LCK in human CD4+ T-cells assessed as reduction in anti-CD3/anti-CD28 induced IL-2 secretion at 10 uM incubated for 60 mins followed by anti-CD3/anti-CD28 stimulation and measured after 18 hrs by ELISA. It is filed as tissue-based. Conditions: CD4+ve Th, time 19.0 hrs. In outline:
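Anti-CD3/anti-CD28 stimulation of T cells. IL-2 secretion measured with compound tested up to 10 μM. An ITK inhibitor served as positive control.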

Data set [5] in a line: Clearance in Sprague-Dawley rat at 5 mg/kg, po or 1 mg/kg, iv measured upto 24 hrs by LC-MS/MS analysis. It is filed as ADME, organism-based. Conditions: in vivo. A digest of the protocol:
(§1)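 Rats (nonfasted; IV 1 mg/kg, PO 5 mg/kg) and dogs (fasted; IV 0.5 mg/kg, PO 2.5 mg/kg) dosed from 20% hydroxypropyl-β-cyclodextrin solution.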

Data set [6] is described as follows: Half life in Sprague-Dawley rat at 1 mg/kg, iv measured upto 24 hrs by LC-MS/MS analysis. Conditions: in vivo. The format is ADME, organism-based. In outline: as §1
The nature of data set [7]: Oral bioavailability in Sprague-Dawley rat at 5 mg/kg measured upto 24 hrs by LC-MS/MS analysis. The format is ADME, organism-based. Conditions: in vivo.
Data set [8] in a line: Tmax in Sprague-Dawley rat at 5 mg/kg, po measured upto 24 hrs by LC-MS/MS analysis. The format is ADME, organism-based. Conditions: in vivo. In outline: as §1
A short description of data set [9]: Clearance in Beagle dog at 2.5 mg/kg, po or 0.5 mg/kg, iv measured upto 24 hrs by LC-MS/MS analysis. It is filed as ADME, organism-based, Canis lupus familiaris. Conditions: in vivo. A digest of the protocol:
as §1

A short description of data set [10]: Half life in Beagle dog at 0.5 mg/kg, iv measured upto 24 hrs by LC-MS/MS analysis. It is filed as ADME, organism-based, Canis lupus familiaris. Conditions: in vivo. A digest of the protocol: as §1
Data set [11] can be described thus: Cmax in Beagle dog at 2.5 mg/kg, po measured upto 24 hrs by LC-MS/MS analysis. It is filed as ADME, organism-based, Canis lupus familiaris. Also on record: route oral, dose 2.5 mg/kg, time <=24. Conditions: in vivo. A digest of the protocol: as §1
A short description of data set [12]: In vivo protein occupancy at BTK in Wistar rat at 3 mg/kg, po measured after 24 hrs by ELISA relative to control. The format is functional. A digest of the protocol: (§2)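 Single oral dose of 3 mg/kg in rats. BTK occupancy compared with plasma concentration over time out to 48 h.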
A general note: An ELISA detects its analyte on a solid surface through an enzyme-linked reagent.

Data set [13] is described as follows: In vivo protein occupancy at BTK in Wistar rat at 3 mg/kg, po measured after 48 hrs by ELISA relative to control. The format is functional. In outline: as §2
For data set [14], the target named is Tyrosine-protein kinase BTK (Homo sapiens, UniProt Q06187). The data set is described as follows: Irreversible covalent inhibition of recombinant unphosphorylated human GST-tagged BTK kinase domain (389 to 659 residues) expressed in insect cells assessed as protein-compound adduct formation under native conditions by HPLC analysis. In outline: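 BTK protein incubated with compound. Adduct mass measured under denaturing and nondenaturing conditions.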
Tyrosine-protein kinase BTK, sequence (Q06187 whole entry, the tested form may be a part): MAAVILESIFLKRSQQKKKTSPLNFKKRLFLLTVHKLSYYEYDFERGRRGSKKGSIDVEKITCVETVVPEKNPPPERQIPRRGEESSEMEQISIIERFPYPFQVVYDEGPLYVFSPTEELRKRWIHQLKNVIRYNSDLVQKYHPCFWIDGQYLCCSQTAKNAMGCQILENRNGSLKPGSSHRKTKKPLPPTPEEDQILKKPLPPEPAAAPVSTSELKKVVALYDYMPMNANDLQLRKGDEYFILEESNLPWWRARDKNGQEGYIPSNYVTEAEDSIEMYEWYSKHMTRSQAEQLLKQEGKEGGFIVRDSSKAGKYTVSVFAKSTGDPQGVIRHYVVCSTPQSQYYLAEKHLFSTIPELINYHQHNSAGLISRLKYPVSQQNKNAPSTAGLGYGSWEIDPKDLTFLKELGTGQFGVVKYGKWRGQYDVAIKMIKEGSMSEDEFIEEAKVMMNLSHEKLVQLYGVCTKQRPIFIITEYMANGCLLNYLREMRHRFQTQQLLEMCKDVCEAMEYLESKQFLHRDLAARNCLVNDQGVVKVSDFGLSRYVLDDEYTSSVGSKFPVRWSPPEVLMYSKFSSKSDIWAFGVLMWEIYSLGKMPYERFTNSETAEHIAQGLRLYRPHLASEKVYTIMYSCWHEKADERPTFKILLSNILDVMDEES

The structures appear in SMILES notation. Calls of active or inactive are those of the source. The rule behind the calls is not given here.

Tyrosine-protein kinase Lck, sequence (P06239 2-509 limits assumed): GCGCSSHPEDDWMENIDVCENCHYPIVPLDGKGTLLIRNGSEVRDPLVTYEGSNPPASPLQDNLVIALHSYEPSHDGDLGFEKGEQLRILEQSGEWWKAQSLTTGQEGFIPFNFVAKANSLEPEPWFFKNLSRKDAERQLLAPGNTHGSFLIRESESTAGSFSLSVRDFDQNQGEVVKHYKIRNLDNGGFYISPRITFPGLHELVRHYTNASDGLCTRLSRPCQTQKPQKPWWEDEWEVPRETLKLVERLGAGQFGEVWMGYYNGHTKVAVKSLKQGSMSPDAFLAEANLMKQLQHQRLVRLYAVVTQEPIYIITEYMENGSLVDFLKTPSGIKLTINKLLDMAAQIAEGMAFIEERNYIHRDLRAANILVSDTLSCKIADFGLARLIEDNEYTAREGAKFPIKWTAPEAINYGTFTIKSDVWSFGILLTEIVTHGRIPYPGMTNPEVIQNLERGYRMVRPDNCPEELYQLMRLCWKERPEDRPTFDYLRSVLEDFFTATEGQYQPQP

In the case of `C=CC(=O)N1CC[C@@H](NC(=O)c2sc3nccc4c3c2NC(=O)N4c2ccc(Oc3ccccc3)cc2C)C1`, the IC50 in [1] stood at 130 nM; in [2] it was 377 nM; in [3] it was 409 nM. Further, in [4], the inhibition result is “inactive”. Besides, the clearance in data set [5] stood at 39.6 mL/min/kg; in [9], 8 mL/min/kg. The half-life is 0.3 h in data set [6] and 1.9 h in data set [10]. This compound showed a bioavailability in data set [7] of 29.7%. Also, the time to peak (Tmax) in data set [8] turned out to be 1 h. In addition, in data set [11], the peak concentration (Cmax) is 1500 nM. The values for the Activity in [12] and in data set [13] were 70% and 50%, respectively. Besides, the inhibition result in [14] was “Active”.

Usually IC50 stands for the concentration at which inhibition is half-maximal. What is called half-life is the time in which the quantity being followed falls by half. The term bioavailability denotes the share of a dose that reaches the circulation, judged against a reference dose that is usually intravenous. Usually Tmax stands for the time from dosing to the highest level. As usually defined, the Cmax is the highest concentration seen after dosing.
